ChEMBL document CHEMBL1153567, “Synthesis of novel pyrazole derivatives and evaluation of their antidepressant and anticonvulsant activities” (2009)
Calls of active or inactive are those of the source. No cut-off for these calls is given here.

Key:
Mus musculus [1] = test: Antidepressant activity in Swiss-Webster mouse assessed as reduction in duration of immobility time at 10 mg/kg, ip by tail suspension behavioral despair test relative to imipramine; format: functional; design: scale not given: the % may be the effect or the level left; conditions: route intraperitoneal
Mus musculus [2] = test: Antidepressant activity in Swiss-Webster mouse assessed as reduction in duration of immobility time at 10 mg/kg, ip by tail suspension behavioral despair test; format: functional; design: scale not given: the % may be the effect or the level left; conditions: route intraperitoneal
In short: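 Tail suspension test in mice (n = 6/group; 22 ± 3 °C, 60 ± 5% humidity, 12 h light cycle, acclimated ≥2 days). Doses given ip in 0.5% w/v CMC at 0.5 mL/100 g; controls received CMC, imipramine 10 mg kg⁻¹ ip as reference. After 1 h, mice hung by tape 1 cm from the tail tip, 80 cm above the floor. Passive, motionless immobility timed over 6 min; mean ± S.E.M. and % change from control.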

Mus musculus [3] = test: Anticonvulsant activity in Swiss-Webster mouse assessed as protection against PTZ-induced clonic seizures at 20 mg/kg, ip administered 1 hr before PTZ; format: functional; conditions: route intraperitoneal
In short: (§1)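 Mice (n = 6/group), kept at 22 ± 3 °C, 60 ± 5% humidity, 12 h light/dark cycle, acclimated ≥2 days, free food and water. Agents given ip in 0.5% w/v CMC in water at 0.5 mL/100 g. After 1 h, PTZ 100 mg kg⁻¹ ip (0.5% solution). Observed 30 min; no clonic spasm episode lasting ≥5 s counted as protection. % protection = (control − treated convulsions)/control × 100.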

Mus musculus [4] = test: Anticonvulsant activity in Swiss-Webster mouse assessed as protection against PTZ-induced clonic seizures at 20 mg/kg, ip administered 1 hr before PTZ
Mus musculus [5] = test: Anticonvulsant activity in Swiss-Webster mouse assessed as protection against PTZ-induced clonic seizures at 30 mg/kg, ip administered 1 hr before PTZ; format: functional, organism-based; design: dose 30 mg/kg; in short: as §1

SMILES	Activity (Mus musculus [1]) [%]	Activity (Mus musculus [2]) [%]	Activity (Mus musculus [3]) [%]	Activity (Mus musculus [4])	Activity (Mus musculus [5])
O=C(NNC(=O)c1ccccn1)c1ccccn1	80.2	32.39	–	–	–
N#CC1=C(N)N(C(=O)c2cccs2)NC1(C#N)C#N	–	10.6	56.8	–	–
O=C1NC(=O)C(c2ccccc2)(c2ccccc2)N1	–	–	–	Active	–
N#CC1=C(N)N(C(=O)c2ccccc2)NC1(C#N)C#N	–	9.37	–	–	–
CCOC(=O)c1[nH]n(C(=O)c2ccccn2)c(=O)c1C#N	86.1	36.99	53.7	–	–
CCOC(=O)c1[nH]n(C(=O)c2ccccc2)c(=O)c1C#N	71.8	24.41	74.5	–	Active
O=C(NNC(=O)c1cccs1)c1cccs1	–	72.22	–	–	–
CCOC(=O)c1[nH]n(C(=O)c2cc3ccccc3[nH]2)c(=O)c1C#N	78.1	30.54	74	–	Active
O=C(NNC(=O)c1ccccc1)c1ccccc1	–	71.96	65.1	–	–
CN(C)CCCN1c2ccccc2CCc2ccccc21 [IMIPRAMINE]	–	45.75	–	–	–
CCOC(=O)c1[nH]n(C(=O)c2cccs2)c(=O)c1C#N	66.4	18.33	78.7	–	Active
N#CC1=C(N)N(C(=O)c2ccccn2)NC1(C#N)C#N	88.6	38.76	–	–	–
N#CC1=C(N)N(C(=O)c2cc3ccccc3[nH]2)NC1(C#N)C#N	–	17.67	–	–	–
O=C(NNC(=O)c1cc2ccccc2[nH]1)c1cc2ccccc2[nH]1	–	17.8	–	–	–
